# Screening results: PubChem, several laboratories
# The entries come from a sample that favours hits as a whole.
# TNAP act DEA: human TNAP activation, intermediate phosphate acceptor; activation factor at 20 µM; 64,000 tested, under 10 active; purified TNAP, CDP-star luminescence, 100 mM DEA, 30 min; active compounds read high; scale: 0 levamisole-inhibited, 1 vehicle-only enzyme; P05186;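 active = activation factor of at least 2 at 20 µM, relative to controls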
# Target sequence (P05186 whole entry, looked up): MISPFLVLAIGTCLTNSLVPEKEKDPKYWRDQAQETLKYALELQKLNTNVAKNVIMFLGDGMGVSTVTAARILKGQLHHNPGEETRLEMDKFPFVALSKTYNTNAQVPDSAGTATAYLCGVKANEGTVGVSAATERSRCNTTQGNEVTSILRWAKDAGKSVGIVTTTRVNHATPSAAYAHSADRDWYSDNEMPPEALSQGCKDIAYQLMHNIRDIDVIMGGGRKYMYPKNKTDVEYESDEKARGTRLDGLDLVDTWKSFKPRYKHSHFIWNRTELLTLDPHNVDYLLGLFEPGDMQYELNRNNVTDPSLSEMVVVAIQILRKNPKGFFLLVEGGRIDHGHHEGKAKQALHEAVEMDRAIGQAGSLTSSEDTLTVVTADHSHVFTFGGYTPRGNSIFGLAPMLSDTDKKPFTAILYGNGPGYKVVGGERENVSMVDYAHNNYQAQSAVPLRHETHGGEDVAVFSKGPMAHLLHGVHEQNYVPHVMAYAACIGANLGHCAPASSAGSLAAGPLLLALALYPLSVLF
# WNV NS2B-NS3 inh: inhibitors of West Nile virus NS2B-NS3 protease. WNV NS2B-NS3 protease, fluorogenic substrate Ex360/Em465; active compounds read low. z-score (test concentration not listed). hit rate 0.18% among 65,000. AID 577; in the data active = z-score below about -3
# Ecoli WT expand: blocks growth of wild type E. coli BW25113. growth inhibition, % at 100 µM. AID 710. OD600 absorbance. hit rate 0.15% among 98,000;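 active = growth inhibition above about 50% at one test dose, limit read from the data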;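 also: growth measured after 20 h incubation at 37 °C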
# tolC growth inh: blocks growth of E. coli BW25113 tolC mutant | OD615 | growth inhibition, % at 10 µM (by protocol) | hit rate 2.2% among 65,000;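 active = growth inhibition at or above a cutoff equal to the mean over every tested compound plus 3 SD, cut at about 60% in these data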;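 also: growth measured after 20 h incubation at 37 °C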
#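 Test system – E. coli BW25113 ΔtolC::kan, tolC deletion mutant strain · Detection – OD at 615 nm · Buffer or medium – LB with kanamycin 50 µg/mL · Times – 20 h compound exposure of bacteria at 37 °C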
# BAP1 inh: inhibitors of human BAP1 deubiquitinase; recombinant BAP1, Ub-AMC hydrolysis fluorescence kinetic; active compounds read low; hit rate 0.48% among 72,000; calls only at 20 µM; AID 436;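 active = activity remaining at or below 50% of control, provided the compound also passes the data quality filters; inactive = the rest, including low values that fail the filters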;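 also: 100% = DMSO wells rate and 0% = substrate alone blank rate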
# Numbers without * were called inactive; i = inactive; / = no result given; + = active, no number.
SMILES,TNAP act DEA,WNV NS2B-NS3 inh,Ecoli WT expand,tolC growth inh,BAP1 inh
COc1cccc(-c2nnc(NC(=O)c3ccccc3Br)o2)c1,0.8,0.44,/,72.2*,i
CCn1cc(C(=O)NCc2cccs2)c(=O)c2cc(S(=O)(=O)N3CCOCC3)ccc21,1,1.24,/,-6.5,i
CC(Cl)=CCn1c(SCc2ccccc2)nc2c1c(=O)[nH]c(=O)n2C,/,/,/,/,i
CCc1cc(C(=O)Cc2ccc(F)cc2)c(O)cc1O,0.9,0.06,/,90.9*,i
CC(=O)c1sc(NC(=O)C2(F)C(F)(F)C(F)(F)C(F)(F)C(F)(F)C2(F)F)nc1C,1,-1.03,8.0,100.0*,i
C=CCOC(=O)Nc1c(C(=O)OC)[nH]c2ccc(Cl)cc12,0.9,-1.55,-9.0,-10.1,i
CC(C)c1ccc(NC(=O)CCC(=O)O)cc1,/,/,/,/,i
Cc1cc(C)n(-c2nc(NC(C)C)nc(NC(C)C)n2)n1,0.9,-0.65,17.0,87.8*,i
COc1ccc(OC)c(NC(=O)c2c(NC(=O)CNCc3ccco3)sc3c2CCC3)c1,1,-0.16,-13.0,-8.0,i
Cc1csc(NC(=O)CSc2ncnc3c2cnn3-c2ccccc2Cl)n1,1,-1.15,2.0,61.0*,i
CCc1ccccc1N1C(=O)C2C(c3ccc(Br)cc3)OC3(C(=O)c4ccccc4C3=O)C2C1=O (configuration not stated),/,/,/,/,i
CCOC(=O)CNC(=O)C1=C(C(=O)O)CCCC1,/,/,/,/,i
O=C(Oc1ccc(Cl)c2cccnc12)c1ccco1,/,/,100.0*,/,/
CCOC(=O)c1ccc(NC(=O)CSc2nc(SC)ns2)cc1,0.9,-0.48,22.0,100.0*,i
COCCN(CCOC)S(=O)(=O)c1ccc(C(=O)Nc2nnc(C3CC3)o2)cc1,0.9,-0.48,-1.0,-8.9,i
Cc1ccccc1S(=O)(=O)Cc1ccc(C(=O)NCCCOC(C)C)o1,0.9,-5.59*,3.0,-17.1,i
CC1CCN(C(=O)c2ccc(COc3ccccc3Cl)o2)CC1,1,0.4,12.0,86.7*,i
CCOc1ccc2cc(C(N)=O)c(=Nc3cccc(C)c3)oc2c1,/,/,/,/,i
COc1cccc(N2CCN(CC(=O)Nc3nc4c(s3)CC(C)CC4)CC2)c1 (configuration not stated),1.1,-0.16,-9.0,95.3*,i
CCc1ccc(S(=O)(=O)NCCc2csc(-c3ccccc3)n2)s1,/,0.02,-16.0,92.8*,i
CC1CCN(S(=O)(=O)c2cccc(C(=O)NCc3cccs3)c2)CC1,0.9,0.26,-7.0,61.6*,i
C=CCn1c(SCC(=O)Nc2ccc3c(c2)OCO3)nnc1-c1cc(Br)ccc1O,0.9,-0.11,-3.0,74.5*,i
COc1ccc(NC(=O)N2CCCC(c3nc(-c4ccc(C(C)C)cc4)no3)C2)cc1 (configuration not stated),1,0.47,-10.0,61.6*,i
Cc1cc(C)n(-c2nc3ccccc3nc2N2CCCC2)n1,/,/,-1.0,/,/
CCOc1cccc(C=Nc2ccc(NC(=O)c3cccc(Cl)c3)cc2)c1O,/,/,/,/,i
SMILES,TNAP act DEA,WNV NS2B-NS3 inh,Ecoli WT expand,tolC growth inh,BAP1 inh
Cc1cc(C2N=C(N)Nc3nc4ccccc4n32)c(C)n1-c1ccccc1Cl (configuration not stated),1.9,-1.49,10.0,61.3*,/
COc1cc2c(C#N)c(N3CCc4ccccc4C3)nc(N)c2c(N)n1,1,0.2,-14.0,74.2*,i
Cc1cc(C)c2cc(C(O)c3nnnn3Cc3ccccc3)c(=O)[nH]c2c1 (configuration not stated),1,-0.39,2.0,13.6,i
COc1ccc(C/C(O)=C(\C#N)c2nc3ccccc3s2)cc1,0.9,0.14,-7.0,74.0*,i
Cc1nnc(C)n1/N=C/c1cc(Br)ccc1O,0.9,2.33,8.0,-9.6,i
CCCc1nc(SC2CCCC2)c2c(=O)n(C)c(=O)n(C)c2n1,1,0.68,-2.0,84.0*,i
COc1cccc2cc(C(N)=O)c(=Nc3ccccc3)oc12,/,/,/,/,i
COc1ccccc1-n1c(C)nnc1SCC(=O)Nc1cc(C)cc(C)c1,1,-9.13*,1.0,/,i
CC(=O)Nc1ccc(N2CCCCC2)c(C(=O)Nc2cccc(C)c2)c1,/,/,3.0,/,/
Cc1nnc(C)n1/N=C/c1cc(Br)cc(Br)c1O,0.9,0.19,51.0*,2.4,i
O=C([C@H](Cc1ccccc1)NS(=O)(=O)c1ccc(Cl)cc1)N1CC[C@@]2(O)CCCC[C@H]2C1,/,/,9.0,/,/
COCCOC(=O)C1=C(C)NC2=C(C(=O)CC(C)(C)C2)C1c1cc(OC)c(OC)c(OC)c1 (configuration not stated),/,/,/,/,i
CCNC(=O)c1c(O)c2ccccc2[nH]c1=O,1,-0.24,0.0,-1.7,i
COc1ccc(/C(O)=C2/C(=O)C(=O)N(CC3CCCO3)C2c2cccc(OC)c2)cc1 (configuration not stated),1,-0.19,0.0,100.0*,i
NC1=NC(c2ccc(F)cc2)n2c(nc3ccccc32)N1 (configuration not stated),1.1,-0.18,4.0,-3.2,i
CCC(C)NC(=O)c1cc2nc(-c3ccc([N+](=O)[O-])cc3)cc(C(F)(F)F)n2n1 (configuration not stated),/,/,/,/,i
COc1cc(S(=O)(=O)N2CCC(O)(c3cccc(C(F)(F)F)c3)CC2)ccc1-n1cnnn1,0.9,-0.49,-10.0,100.0*,i
COc1cc(OC)cc(C(=O)N(Cc2nc(-c3cccc(C)c3)no2)C(C)C)c1,0.8,0.92,-10.0,66.6*,i
Cc1ccccc1Cn1nc(C)c(NC(=O)c2noc3c2CCCC3)c1C,0.9,0.42,1.0,5.3,i
Fc1cccc2sc(Nc3nnc(-c4ccco4)o3)nc12,0.9,0.42,-6.0,99.2*,i
O=C(Nc1nnc(-c2cccs2)o1)c1cccc(F)c1,0.8,0.44,/,100.0*,i
CCOc1ccccc1NC(=O)c1cc(CC(C)C)oc1C,0.9,1.84,6.0,75.2*,i
O=C(OC1CCCCC1)c1ccc(NC(=O)c2ccco2)cc1,0.9,-1.13,-10.0,96.2*,i
COC(=O)c1cc2c(C)nn(-c3ccccc3)c2s1,0.8,0.66,4.0,5.3,i
Oc1ccc(Br)cc1C=Nc1cc(Br)c2c(c1)OCCO2,/,/,/,/,i
COc1ccc(S(=O)(=O)N2CCc3ccccc32)cc1C(=O)OCc1nnc(-c2ccccc2)o1,0.9,-0.81,-2.0,-4.3,i
CC(C)COc1ccc(-c2nnc(-c3ccco3)o2)cc1,0.9,0.6,-17.0,60.8*,i
O=C(COc1c(F)c(F)c(C(F)(F)F)c(F)c1F)Nc1ccc(N2CCOCC2)c(Cl)c1,0.9,0.8,-21.0,100.0*,i
